Laboratory results: ChEMBL document CHEMBL1127627, “Synthesis and antitumor activity of a new class of pyrazolo[4,3-e]pyrrolo[1,2-a][1,4]diazepinone analogues of pyrrolo[1,4][2,1-c]benzodiazepines” (J Med Chem, 1994)
“And” between values parts separate entries of the source, which are not always exact repeats. Equal values may be shown once.

Columns and labels:
L1210 [1] = assay: Tested in vitro for inhibition after 48 hr exposure against murine leukemia cell line L1210; assay type: functional, cell-based; conditions: Mus musculus, L1210, 48 h
Procedure, shortened: (§1)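 L1210 murine leukemia cells and their melphalan-resistant L1210/L-PAM subline were used in growth-inhibition studies. IC50 is the concentration inhibiting growth by 50% after 48 h exposure, given as the mean of repeated experiments ± standard deviation.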

[2] = Resistance index as the ratio of IC50 against L1210/L-PAM to that of L1210 cell lines; assay type: functional
LoVo [3] = assay: Tested in vitro for inhibition after 144 hr against human colon carcinoma LoVo/DX cell line resistant to Doxorubicin (DX); assay type: functional, cell-based
Procedure, shortened: (§2)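 LoVo human colon carcinoma cells and their doxorubicin-resistant LoVo/DX subline were used in growth-inhibition studies. IC50 is the concentration inhibiting growth by 50% after 144 h exposure to compound, reported as the mean of repeated experiments ± standard deviation.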

L1210 [4] = assay: Tested in vitro for inhibition after 48 hr exposure against murine leukemia cell line L1210/L-PAM resistant to melphalan (L-PAM); assay type: functional, cell-based; conditions: Mus musculus, L1210, 48 h; procedure, shortened: as §1
LoVo [5] = assay: Tested in vitro for inhibition after 144 hr exposure against human colon carcinoma LoVo cell line; assay type: functional, cell-based; procedure, shortened: as §2
[6] = Resistance index as the ratio of IC50 against LoVo/Dx to that of LoVo; assay type: functional
Procedure, shortened: (§3)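 Resistance index taken as IC50 in doxorubicin-resistant LoVo/DX human colon carcinoma cells over IC50 in parental LoVo cells. Each IC50 is the concentration giving 50% growth inhibition after 144 h exposure.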

L1210 [7] = assay: Tested in vitro for inhibition after 48 hr exposure against murine leukemia cell line L1210 by experiment 2; assay type: functional, cell-based; conditions: Mus musculus, L1210, 48 h; procedure, shortened: as §1
L1210 [8] = assay: Tested in vitro for inhibition after 48 hr exposure against murine leukemia cell line L1210/L-PAM resistant to melphalan (L-PAM)by experiment 2.; assay type: functional, cell-based; conditions: Mus musculus, L1210, 48 h; procedure, shortened: as §1
L1210 [9] = assay: Tested in vitro for inhibition after 48 hr exposure against murine leukemia cell line L1210/L-PAM resistant to melphalan (L-PAM)by experiment 1.; assay type: functional, cell-based; conditions: Mus musculus, L1210, 48 h; procedure, shortened: as §1
[10] = Resistance index as the ratio of IC50 against LoVo/Dx to that of LoVo.; assay type: functional; procedure, shortened: as §3
L1210 [11] = assay: Tested in vitro for inhibition after 48 hr exposure against murine leukemia cell line L1210 by experiment 1; assay type: functional, cell-based; conditions: Mus musculus, L1210, 48 h; procedure, shortened: as §1
[12] = Resistance index as the ratio of IC50 against L1210/L-PAM to that of L1210 cell lines in experiment 2.; assay type: functional
Procedure, shortened: (§4)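 Resistance index computed as IC50 in melphalan-resistant L1210/L-PAM murine leukemia cells divided by IC50 in parental L1210 cells. Each IC50 is the concentration inhibiting growth by 50% after 48 h exposure, from growth-inhibition studies.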

L1210 [13] = assay: Tested in vitro for inhibition after 48 hr exposure against murine leukemia cell line L1210/L-PAM resistant to melphalan (L-PAM) by experiment 1; assay type: functional, cell-based; conditions: Mus musculus, L1210, 48 h; procedure, shortened: as §1
L1210 [14] = assay: Tested in vitro for inhibition after 48 hr exposure against murine leukemia cell line L1210/L-PAM resistant to melphalan (L-PAM) by experiment 2; assay type: functional, cell-based; conditions: Mus musculus, L1210, 48 h; procedure, shortened: as §1
[15] = Resistance index as the ratio of IC50 against LoVo/Dx to that of LoVo in experiment 1; assay type: functional; procedure, shortened: as §3
L1210 [16] = assay: Tested in vitro for inhibition after 48 hr exposure against murine leukemia cell line L1210/L-PAM resistant to melphalan (L-PAM) by experiment 2.; assay type: functional, cell-based; conditions: Mus musculus, L1210, 48 h; procedure, shortened: as §1
[17] = Resistance index as the ratio of IC50 against L1210/L-PAM to that of L1210 cell lines.; assay type: functional; procedure, shortened: as §4
L1210 [18] = assay: Tested in vitro for inhibition after 48 hr exposure against murine leukemia cell line L1210/L-PAM resistant to melphalan (L-PAM) by experiment 1.; assay type: functional, cell-based; conditions: Mus musculus, L1210, 48 h; procedure, shortened: as §1
L1210 [19] = assay: tested in vitro for inhibition after 48 hr exposure against murine leukemia cell line L1210/L-PAM resistant to melphalan (L-PAM by experiment 2.; assay type: functional, cell-based; conditions: Mus musculus, L1210, 48 h; procedure, shortened: as §1
L1210 [20] = assay: tested in vitro for inhibition after 48 hr exposure against murine leukemia cell line L1210/L-PAM resistant to melphalan (L-PAM by experiment 1.; assay type: functional, cell-based; conditions: Mus musculus, L1210, 48 h; procedure, shortened: as §1

SMILES	IC50 (L1210 [1])	IC50 (LoVo [3])	IC50 (LoVo [5])	RI [6]	IC50 (L1210 [7])	IC50 (L1210 [11])	also measured
CC(C)c1c2c(nn1Cc1ccccc1)C(=O)N1CCC[C@H]1C=N2	12 µM	8 µM	30 µM	0.2	–	–	RI [2]: 0.97; IC50 (L1210 [4]): 11 µM
COc1ccc(Cn2nc3c(c2C)N=C[C@@H]2CCCN2C3=O)cc1	–	32 µM	48.4 µM	–	11 µM	19 µM	IC50 (L1210 [8]): 6 µM; IC50 (L1210 [9]): 3 µM; RI [10]: 0.7
N[C@@H](Cc1ccc(N(CCCl)CCCl)cc1)C(=O)O	15.3 µM	4.9 µM	4.09 µM	1.18	–	–	RI [2]: 3.1; IC50 (L1210 [4]): 47 µM
CCn1nc2c(c1C)N=C[C@@H]1CCCN1C2=O	–	6 µM	15 µM	–	6 µM	7 µM	RI [12]: 0.9 and 2; IC50 (L1210 [13]): 6 µM; IC50 (L1210 [14]): 13 µM; RI [15]: 0.4
COC(=O)c1nn(C)c2c1N=C[C@@H]1CCCN1C2=O	27 µM	60 µM	54 µM	1.12	–	–	–
Cc1nn(C)c2c1N=C[C@@H]1CCCN1C2=O	22 µM	39 µM	42 µM	0.9	–	–	–
Cc1c2c(nn1Cc1ccccc1)C(=O)N1CCC[C@H]1C=N2	3 µM	25 µM	54 µM	0.5	–	–	–
CCn1nc(C)c2c1C(=O)N1CCC[C@H]1C=N2	–	> 215 µM	> 215 µM	–	69 µM	40 µM	IC50 (L1210 [16]): 125 µM; RI [17]: 2.5; IC50 (L1210 [18]): 101 µM
Cc1c2c(nn1C)C(=O)N1CCC[C@H]1C=N2	8 µM	32 µM	27 µM	1.2	–	–	–
Cc1c2c(nn1Cc1ccc(Cl)cc1)C(=O)N1CCC[C@H]1C=N2	–	11 µM	37 µM	–	0.8 µM	0.5 µM	IC50 (L1210 [16]): 0.27 µM; RI [17]: 2.8 and 3.1; IC50 (L1210 [18]): 0.16 µM; RI [10]: 0.3
Cc1ccc(Cn2nc3c(c2C)N=C[C@@H]2CCCN2C3=O)cc1C	–	6 µM	40 µM	–	5 µM	4 µM	IC50 (L1210 [16]): 4 µM; IC50 (L1210 [18]): 8 µM; RI [10]: 0.2
COc1cc2c(cc1O)N=C[C@@H]1CCCN1C2=O	0.38 µM	–	–	–	–	–	–
Cc1nn(Cc2ccccc2)c2c1N=C[C@@H]1CCCN1C2=O	20 µM	38 µM	46 µM	0.8	–	–	–
COC(=O)c1c2c(nn1C)C(=O)N1CCC[C@H]1C=N2	–	> 162 µM	> 162 µM	–	41 µM	31 µM	IC50 (L1210 [19]): 62 µM; RI [17]: 2.2 and 1.5; IC50 (L1210 [20]): 69 µM
COc1cccc2c1C(=O)c1c(O)c3c(c(O)c1C2=O)C[C@@](O)(C(=O)CO)C[C@@H]3O[C@H]1C[C@H](N)[C@H](O)[C@H](C)O1 [DOXORUBICIN]	0.05 µM	7.6 µM	0.057 µM	133	–	–	IC50 (L1210 [4]): 0.06 µM
C/C=C1/CC2C(OC)Nc3cc(OC)c(OC)cc3C(=O)N2C1 (stereo not drawn)	0.012 µM	0.004 µM	0.009 µM	0.5	–	–	RI [2]: 1.4; IC50 (L1210 [4]): 0.015 µM
